{"source": "ChEMBL document CHEMBL5252662", "about": "“Rimonabant-Based Compounds Bearing Hydrophobic Amino Acid Derivatives as Cannabinoid Receptor Subtype 1 Ligands” (ACS Med Chem Lett, 2023)", "key": {"[1]": {"target": "T1, Cannabinoid receptor 1 (Rattus norvegicus, UniProt P20272)", "T1 sequence (P20272 whole entry)": "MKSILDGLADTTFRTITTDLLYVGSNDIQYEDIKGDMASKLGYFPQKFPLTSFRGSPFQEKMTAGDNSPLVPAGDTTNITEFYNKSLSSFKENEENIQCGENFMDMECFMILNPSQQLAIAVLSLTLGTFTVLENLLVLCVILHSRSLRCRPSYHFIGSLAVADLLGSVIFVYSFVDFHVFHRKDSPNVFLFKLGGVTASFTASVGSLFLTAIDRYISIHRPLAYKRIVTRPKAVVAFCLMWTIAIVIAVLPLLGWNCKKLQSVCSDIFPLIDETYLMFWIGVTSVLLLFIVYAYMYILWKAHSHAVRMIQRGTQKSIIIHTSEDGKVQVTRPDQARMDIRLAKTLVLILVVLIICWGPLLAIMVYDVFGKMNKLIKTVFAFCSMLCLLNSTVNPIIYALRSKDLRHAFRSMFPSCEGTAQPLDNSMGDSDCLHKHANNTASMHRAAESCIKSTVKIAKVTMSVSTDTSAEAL", "assay": "Displacement of [3H]-WIN55212-2 from CB1R in rat brain membranes incubated for 60 mins by radioligand competitive binding assay", "type": "cell membranes, Membrane", "details": "for pKi: read-out: Ki"}, "[2]": {"tested_on": "Mus musculus", "assay": "Induction of food uptake in CD-1 mouse model at 10 mg/kg, ip measured after 1 hr", "type": "functional, organism-based", "in_short": "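Mice dosed i.p. at 10 mg/kg and left 30 min. Each was then placed in an individual cage with 2 g of standard chow, and intake was measured over a 1 h test. Mean ± SEM from the same seven mice at each dose, compared with vehicle-treated animals.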"}, "[3]": {"target": "T1, Cannabinoid receptor 1", "assay": "Agonist activity at rat brain membrane CB1 receptor assessed as stimulation of [35S]GTPgammaS binding incubated for 60 mins", "type": "cell membranes"}, "[4]": {"target": "Cannabinoid receptor 1 (Rattus norvegicus) (UniProt P20272)", "sequence (P20272 whole entry)": "as above", "assay": "Agonist activity at rat brain membrane CB1 receptor assessed as stimulation of [35S]GTPgammaS binding incubated for 60 mins relative to control", "type": "cell membranes", "details": "filed as agonist"}, "[5]": {"tested_on": "Mus musculus", "assay": "Antinociceptive activity in CD-1 mouse assessed as increase in response time to thermal nociceptive stimuli at 10 ug, icv measured after 60 mins by hot plate test", "type": "functional, organism-based", "details": "dose 10.0 µg", "in_short": "(§1)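 Single i.c.v. injection of 10 μg/10 μL; vehicle saline with 0.1% v/v DMSO. Response latency to thermal stimulus on hot plate recorded over time after dosing. Expressed as % maximum possible effect (%MPE) ± SEM, N = 7.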"}, "[6]": {"tested_on": "Mus musculus", "assay": "Antinociceptive activity in CD-1 mouse assessed as increase in response time to thermal nociceptive stimuli at 10 ug, icv measured at 15 to 120 mins", "type": "functional, organism-based", "details": "dose 10.0 µg, time lower […], time upper […]", "in_short": "as §1"}, "[7]": {"tested_on": "Mus musculus", "assay": "Anti-inflammatory activity against zymosan-induced paw edema CD-1 mouse model assessed as reduction of increased paw volume at 100 ug,sc administered 30 mins prior to zymosan challenge and measured after 1 to 4 hrs", "type": "functional, organism-based", "details": "dose 100.0 µg, time lower […], time upper […]"}}, "note": "pEC50, pKi: −log10 of the molar value. The source made the active and inactive calls. The calls are words filed in the database; no cut-off is given here.", "data": [{"smiles": "CC(C)[C@H](NC(=O)c1cc(-n2cccc2)n(-c2ccccc2)n1)C(=O)O", "values": [{"measurement": "Ki", "setting": "[1]", "result": "Not Active"}]}, {"smiles": "Cc1c(C(=O)N[C@H](C(N)=O)C(C)(C)C)nn(-c2ccc(Cl)c(Cl)c2)c1-n1cccc1Cl", "values": [{"measurement": "Activity", "setting": "[2]", "result": "inactive"}, {"measurement": "pKi", "setting": "[1]", "result": 7.35}, {"measurement": "pEC50", "setting": "[3]", "result": 5.73}, {"measurement": "Emax", "setting": "[4]", "result": 70, "unit": "%"}]}, {"smiles": "CNC(=O)[C@@H](NC(=O)c1nn(-c2ccc(Cl)cc2Cl)c(-n2cccc2Cl)c1C)C(C)(C)C", "values": [{"measurement": "Ki", "setting": "[1]", "result": "Not Active"}]}, {"smiles": "CC(C)[C@H](NC(=O)c1cc(-n2cccc2)n(-c2ccc(Cl)cc2)n1)C(=O)O", "values": [{"measurement": "Ki", "setting": "[1]", "result": "Not Active"}]}, {"smiles": "Cc1c(C(=O)N[C@H](C(=O)O)C(C)C)nn(-c2ccc(Cl)cc2)c1-n1cccc1", "values": [{"measurement": "Ki", "setting": "[1]", "result": "Not Active"}]}, {"smiles": "Cc1c(C(=O)N[C@H](C(N)=O)C(C)(C)C)nn(-c2ccccc2)c1-n1cccc1", "values": [{"measurement": "Activity", "setting": "[2]", "result": "inactive"}]}, {"smiles": "CC(C)(C)[C@H](NC(=O)c1cc(-n2cccc2)n(-c2ccc(Cl)cc2)n1)C(=O)O", "values": [{"measurement": "Ki", "setting": "[1]", "result": "Not Active"}]}, {"smiles": "Cc1c(C(=O)N[C@H](C(=O)O)C(C)C)nn(-c2ccccc2)c1-n1cccc1", "values": [{"measurement": "Ki", "setting": "[1]", "result": "Not Active"}]}, {"smiles": "Cc1c(C(=O)N[C@H](C(N)=O)C(C)(C)C)nn(-c2ccc(Cl)cc2)c1-n1cccc1", "values": [{"measurement": "Activity", "setting": "[2]", "result": "inactive"}]}, {"smiles": "Cc1c(C(=O)N[C@H](C(N)=O)C(C)C)nn(-c2ccc(Cl)c(Cl)c2)c1-n1cccc1Cl", "values": [{"measurement": "pKi", "setting": "[1]", "result": 6.35}, {"measurement": "pEC50", "setting": "[3]", "result": 6.07}, {"measurement": "Emax", "setting": "[4]", "result": 60, "unit": "%"}]}, {"smiles": "Cc1c(C(=O)N[C@H](C(=O)O)C(C)C)nn(-c2ccc(Cl)cc2Cl)c1-n1cccc1Cl", "values": [{"measurement": "Ki", "setting": "[1]", "result": "Not Active"}]}, {"smiles": "Cc1c(C(=O)N[C@H](C(=O)O)C(C)(C)C)nn(-c2ccccc2)c1-n1cccc1", "values": [{"measurement": "Ki", "setting": "[1]", "result": "Not Active"}]}, {"smiles": "COC(=O)[C@@H](NC(=O)c1nn(-c2ccc(Cl)cc2)c(-n2cccc2)c1C)C(C)(C)C", "values": [{"measurement": "Activity", "setting": "[2]", "result": "inactive"}]}, {"smiles": "COC(=O)[C@@H](NC(=O)c1nn(-c2ccc(Cl)cc2Cl)c(-n2cccc2Cl)c1C)C(C)C", "values": [{"measurement": "Activity", "setting": "[2]", "result": "Active"}]}, {"smiles": "COC(=O)[C@@H](NC(=O)c1cc(-n2cccc2)n(-c2ccc(Cl)cc2)n1)C(C)C", "values": [{"measurement": "Activity", "setting": "[2]", "result": "inactive"}]}, {"smiles": "Cc1c(C(=O)N[C@H](C(=O)O)C(C)(C)C)nn(-c2ccc(Cl)cc2Cl)c1-n1cccc1Cl", "values": [{"measurement": "Ki", "setting": "[1]", "result": "Not Active"}]}, {"smiles": "CC(C)[C@H](NC(=O)c1cc(-n2cccc2)n(-c2ccccc2)n1)C(N)=O", "values": [{"measurement": "Ki", "setting": "[1]", "result": "Not Active"}]}, {"smiles": "Cc1c(C(=O)c2cccc3ccccc23)c2cccc3c2n1[C@H](CN1CCOCC1)CO3", "values": [{"measurement": "Activity", "setting": "[5]", "result": "Active"}]}, {"smiles": "CC(C)(C)[C@H](NC(=O)c1cc(-n2cccc2)n(-c2ccccc2)n1)C(=O)O", "values": [{"measurement": "Ki", "setting": "[1]", "result": "Not Active"}]}, {"smiles": "COC(=O)[C@@H](NC(=O)c1cc(-n2cccc2)n(-c2ccc(Cl)cc2)n1)C(C)(C)C", "values": [{"measurement": "Activity", "setting": "[2]", "result": "inactive"}]}, {"smiles": "COC(=O)[C@@H](NC(=O)c1cc(-n2cccc2)n(-c2ccccc2)n1)C(C)(C)C", "values": [{"measurement": "Activity", "setting": "[2]", "result": "Active"}]}, {"smiles": "CNC(=O)[C@@H](NC(=O)c1nn(-c2ccc(Cl)cc2)c(-n2cccc2)c1C)C(C)(C)C", "values": [{"measurement": "Activity", "setting": "[2]", "result": "Active"}, {"measurement": "Activity", "setting": "[6]", "result": "Active"}, {"measurement": "Activity", "setting": "[7]", "result": "Active"}]}]}
